Assay results published in ChEMBL document CHEMBL2034906, “Inhibition of tumor cells interacting with stromal cells by xanthones isolated from a Costa Rican Penicillium sp” (J Nat Prod, 2012).

Key:
RPMI-8226 [1] = assay: Cytotoxicity against human RPMI8226 cells after 48 hrs by luminometric analysis; type: functional, cell-based; conditions: RPMI-8226, 48 h
Procedure, shortened: (§1)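 Tumor cells were cultured without HS-5 stromal cells and treated with increasing compound concentrations for 48 h. Luciferin substrate was added, cultures were incubated 30 min, and bioluminescence was read on a luminometer. Signal was normalized to the non-treated control, with each condition in quadruplicate, and IC50 was calculated.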

[2] = Cytotoxicity against human KMS34 cells after 48 hrs by luminometric analysis; type: functional, cell-based; conditions: KMS-34, 48 h; procedure, shortened: as §1
[3] = Cytotoxicity against human OCI-My5 cells after 48 hrs by luminometric analysis; type: functional, cell-based; conditions: OCI-My5, 48 h; procedure, shortened: as §1
[4] = Cytotoxicity against human OCILY17R cells after 48 hrs by luminometric analysis in presence of HS5 bone marrow stromal cells; type: functional, cell-based
Procedure, shortened: (§2)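 Tumor cells were co-cultured with HS-5 bone marrow stromal cells. For non-adherent tumors, stroma was seeded overnight, then tumor cells were overlaid and treated the next day. For adherent tumors, stroma and tumor cells were plated together overnight, then treated. Cells received increasing compound concentrations for 48 h. Luciferin was added for 30 min and bioluminescence read. Signal was normalized to the untreated control, in quadruplicate, and IC50 was calculated.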

NCI-H929 (Homo sapiens) [5] = assay: Cytotoxicity against human NCI-H929 cells after 48 hrs by luminometric analysis; conditions: NCI-H929, 48 h
[6] = Cytotoxicity against human MM1S cells after 48 hrs by luminometric analysis; type: functional, cell-based; conditions: MM1.S; procedure, shortened: as §1
[7] = Cytotoxicity against human Farage cells after 48 hrs by luminometric analysis; type: functional, cell-based; procedure, shortened: as §1
L-363 [8] = assay: Cytotoxicity against human L363 cells after 48 hrs by luminometric analysis; type: functional, cell-based; conditions: L-363, 48 h; procedure, shortened: as §1
PC-3 [9] = assay: Cytotoxicity against human PC3 cells after 48 hrs by luminometric analysis in presence of HS5 bone marrow stromal cells; type: functional, cell-based; conditions: PC-3, 48 h; procedure, shortened: as §2
MDA-MB-231 [10] = assay: Cytotoxicity against human MDA-MB-231 cells after 48 hrs by luminometric analysis; type: functional, cell-based; conditions: MDA-MB-231, 48 h; procedure, shortened: as §1
[11] = Cytotoxicity against human 8226/DOX40 cells after 48 hrs by luminometric analysis; type: functional, cell-based; procedure, shortened: as §1
OPM-2 [12] = assay: Cytotoxicity against human OPM2 cells after 48 hrs by luminometric analysis in presence of HS5 bone marrow stromal cells; type: functional, cell-based; conditions: OPM-2, 48 h; procedure, shortened: as §2
[13] = Cytotoxicity against human 8226/DOX40 cells after 48 hrs by luminometric analysis in presence of HS5 bone marrow stromal cells; type: functional, cell-based; procedure, shortened: as §2
HT [14] = assay: Cytotoxicity against human HT cells after 48 hrs by luminometric analysis in presence of HS5 bone marrow stromal cells; type: functional, cell-based; procedure, shortened: as §2
PC-3 [15] = assay: Cytotoxicity against human PC3 cells after 48 hrs by luminometric analysis; type: functional, cell-based; conditions: PC-3, 48 h; procedure, shortened: as §1
OPM-2 [16] = assay: Cytotoxicity against human OPM2 cells after 48 hrs by luminometric analysis; type: functional, cell-based; conditions: OPM-2, 48 h; procedure, shortened: as §1
[17] = Cytotoxicity against human OCI-My5 cells after 48 hrs by luminometric analysis in presence of HS5 bone marrow stromal cells; type: functional, cell-based; conditions: OCI-My5, 48 h; procedure, shortened: as §2
MDA-MB-231 [18] = assay: Cytotoxicity against human MDA-MB-231 cells after 48 hrs by luminometric analysis in presence of HS5 bone marrow stromal cells; type: functional, cell-based; conditions: MDA-MB-231, 48 h; procedure, shortened: as §2
HT [19] = assay: Cytotoxicity against human HT cells after 48 hrs by luminometric analysis; type: functional, cell-based; procedure, shortened: as §1
[20] = Cytotoxicity against human Farage cells after 48 hrs by luminometric analysis in presence of HS5 bone marrow stromal cells; type: functional, cell-based; procedure, shortened: as §2
[21] = Cytotoxicity against human KMS34 cells after 48 hrs by luminometric analysis in presence of HS5 bone marrow stromal cells; type: functional, cell-based; conditions: KMS-34, 48 h; procedure, shortened: as §2
RPMI-8226 [22] = assay: Cytotoxicity against human RPMI8226 cells after 48 hrs by luminometric analysis in presence of HS5 bone marrow stromal cells; type: functional, cell-based; conditions: RPMI-8226, 48 h; procedure, shortened: as §2
NCI-H929 (Homo sapiens) [23] = assay: Cytotoxicity against human NCI-H929 cells after 48 hrs by luminometric analysis in presence of HS5 bone marrow stromal cells; conditions: NCI-H929, 48 h
[24] = Cytotoxicity against human KU-812F cells after 48 hrs by luminometric analysis in presence of HS5 bone marrow stromal cells; type: functional, cell-based; procedure, shortened: as §2
[25] = Cytotoxicity against human OCILY17R cells after 48 hrs by luminometric analysis; type: functional, cell-based; procedure, shortened: as §1
[26] = Cytotoxicity against human MM1S cells after 48 hrs by luminometric analysis in presence of HS5 bone marrow stromal cells; type: functional, cell-based; conditions: MM1.S; procedure, shortened: as §2
L-363 [27] = assay: Cytotoxicity against human L363 cells after 48 hrs by luminometric analysis in presence of HS5 bone marrow stromal cells; type: functional, cell-based; conditions: L-363, 48 h; procedure, shortened: as §2
[28] = Cytotoxicity against human KU-812F cells after 48 hrs by luminometric analysis; type: functional, cell-based; procedure, shortened: as §1
[29] = Cytotoxicity against human HS5 cells after 48 hrs by luminometric analysis; type: cell-based; conditions: HS5, 48 h
[30] = Cytotoxicity against human HOBIT cells after 48 hrs by luminometric analysis; type: cell-based
RPMI-8226 [31] = assay: Ratio of IC50 for human RPMI8226 cells in absence of HS5 bone marrow stromal cells to IC50 for human RPMI8226 in presence of HS5 bone marrow stromal cells; type: functional
[32] = Cytotoxicity against human THLE3 cells after 48 hrs by luminometric analysis; type: cell-based; conditions: THLE3, 48 h
[33] = Cytotoxicity against human SVGp12 cells after 48 hrs by luminometric analysis; type: cell-based; conditions: SVGp12, 48 h

| SMILES | IC50 (RPMI-8226 [1]) [µM] | IC50 (NCI-H929 (Homo sapiens) [5]) [µM] | IC50 [6] [µM] | IC50 [7] [µM] | IC50 (PC-3 [9]) [µM] | IC50 (MDA-MB-231 [10]) [µM] | IC50 [11] [µM] | IC50 (OPM-2 [12]) [µM] | IC50 [13] [µM] | IC50 (HT [14]) [µM] | IC50 (PC-3 [15]) [µM] | IC50 (OPM-2 [16]) [µM] | IC50 (MDA-MB-231 [18]) [µM] | IC50 (HT [19]) [µM] | IC50 [20] [µM] | IC50 (RPMI-8226 [22]) [µM] | IC50 (NCI-H929 (Homo sapiens) [23]) [µM] | IC50 [24] [µM] | IC50 [26] [µM] | IC50 [28] [µM] | other results |
| --- | --- | --- | --- | --- | --- | --- | --- | --- | --- | --- | --- | --- | --- | --- | --- | --- | --- | --- | --- | --- | --- |
| CC(=O)OC[C@]12Oc3cccc(O)c3C(=O)C1=C(O)C[C@@H](C)[C@H]2OC(C)=O (relative stereo) | 71.6 | 188 | 168 | 200 | 216 | 164 | 11.6 | 44.8 | 24.2 | 34.9 | 1380 | 42.8 | 118 | 100 | 38.7 | 34 | 94.8 | 95.9 | 186 | 44.9 | IC50 [2]: 153 µM; IC50 [3]: 158 µM; IC50 [4]: 293 µM; IC50 (L-363 [8]): 464 µM; IC50 [17]: 384 µM; IC50 [21]: 199 µM; IC50 [25]: 1620 µM; IC50 (L-363 [27]): 199 µM |
| CC(=O)OC[C@]12Oc3ccc(-c4ccc5c(c4O)C(=O)C4=C(O)C[C@@H](C)[C@@H](OC(C)=O)[C@@]4(COC(C)=O)O5)c(O)c3C(=O)C1=C(O)C[C@@H](C)[C@H]2OC(C)=O [DICERANDROL C] | 4.8 | 10.8 | 14.7 | 3.5 | 45.2 | 18.1 | 10 | 7.5 | 13.9 | 4 | 121 | 4.8 | 13.3 | 2.1 | 3.3 | 2.8 | 5.4 | 14.3 | 20.8 | 7.1 |  |
| CC(=O)OC[C@]12Oc3c(-c4ccc5c(c4O)C(=O)C4=C(O)C[C@@H](C)[C@@H](OC(C)=O)[C@@]4(CO)O5)ccc(O)c3C(=O)C1=C(O)C[C@@H](C)[C@H]2OC(C)=O (relative stereo) | 12.9 | 54.5 | 37.1 | 12.4 | 66.3 | 43.4 | 15 | 10.5 | 21.6 | 9.9 | 122 | 12.7 | 34.2 | 10.8 | 10.5 | 8.9 | 35.2 | 24.2 | 47.1 | 14.6 | IC50 [2]: 22.6 µM; IC50 [3]: 18.8 µM; IC50 [4]: 47.4 µM; IC50 (L-363 [8]): 66 µM; IC50 [17]: 47.7 µM; IC50 [21]: 55.6 µM; IC50 [25]: 31.1 µM; IC50 (L-363 [27]): 79.4 µM |
| CC(=O)O[C@@H]1[C@H](C)CC(O)=C2C(=O)c3c(ccc(-c4ccc5c(c4O)C(=O)C4=C(O)C[C@@H](C)[C@@H](OC(C)=O)[C@@]4(CO)O5)c3O)O[C@@]21CO [DICERANDROL A] |  | 42.5 | 28.9 | 15.6 | 71.7 | 43.3 | 22.8 |  | 36.9 |  | 100 |  | 38.4 |  | 14.8 |  | 22.9 | 46.6 | 33.3 | 24.6 |  |
| CC(=O)OC[C@]12Oc3ccc(-c4ccc5c(c4O)C(=O)C4=C(O)C[C@@H](C)[C@@H](OC(C)=O)[C@@]4(CO)O5)c(O)c3C(=O)C1=C(O)C[C@@H](C)[C@H]2OC(C)=O [DICERANDROL B] | 2.4 | 10.2 | 7.3 | 1.6 | 14.1 | 8.5 | 2.2 | 1.5 | 2.3 | 1.3 | 34 | 1.9 | 5.5 | 1.2 | 1.3 | 1.2 | 3.4 | 3.6 | 8 | 2.7 | IC50 [29]: 13 µM; IC50 [2]: 5.5 µM; IC50 [3]: 2.8 µM; IC50 [4]: 5.2 µM; IC50 (L-363 [8]): 16.7 µM; IC50 [30]: 9.2 µM; Ratio IC50 (RPMI-8226 [31]): 2; IC50 [17]: 5.7 µM; IC50 [32]: 10 µM; IC50 [21]: 9.3 µM; IC50 [33]: 13.7 µM; IC50 [25]: 4.6 µM |
